Laboratory results: ChEMBL document CHEMBL4020844, “Regio- and Stereospecific Synthesis of Oridonin D-Ring Aziridinated Analogues for the Treatment of Triple-Negative Breast Cancer via Mediated Irreversible Covalent Warheads” (J Med Chem, 2018)
Active and inactive are the calls of the source. The calls are words filed in the database; no cut-off is given here.

Experiments:
[1] = Glutathione reactivity in pH 7.4 deuterated phosphate buffer assessed as reaction half life at 10 mg up to 10 mins in presence of 1.5 to 2 equiv of GSH by 1H NMR analysis; assay type: physicochemical
[2] = system: MCF7; experiment: Antiproliferative activity against human MCF7 cells after 72 hrs by MTT assay; assay type: functional, cell-based
Summary of the method: (§1)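 MTT proliferation assay. Cells were seeded at 1 × 10^4 per well and exposed to DMSO or compound at 0.1, 0.33, 1.0, 3.3 and 10 μM for 72 h. MTT reagent was added, and OD at 560 nm was read after 1 h at 37°C. Each concentration was tested in quadruplicate wells.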

[3] = system: MDA-MB-231; experiment: Antiproliferative activity against human MDA-MB-231 cells after 72 hrs by MTT assay; assay type: functional, cell-based; summary of the method: as §1
[4] = Glutathione reactivity in pH 7.4 deuterated phosphate buffer at 10 mg after 20 hrs in presence of 1.5 to 2 equiv of GSH by 1H NMR analysis
[5] = Drug level in pH 7.4 deuterated phosphate buffer treated with (2R,3'S,3a'R,3a1'R,6a'R,7'S,11'S,11a'S)-7',11'-Dihydroxy-5',5',8',8'-tetramethyldecahydro-2'H-spiro[aziridine-2,15'-[6a,11a]-(epoxymethano)[3,3a1]ethanophenanthro[1,10-de][1,3]dioxin]-14'-one at 10 mg after 5 hrs in presence of 1.5 to 2 equiv of GSH by HRMS analysis
[6] = system: Plasma; experiment: Stability in mouse plasma up to 5 hrs; assay type: ADME, cell-free
[7] = Toxicity in ip dosed ddYS mouse implanted with mouse ehrlich carcinoma cells administered once daily for 7 consecutive days measured for 40 days; assay type: organism-based; conditions: in vivo
[8] = system: Plasma; experiment: Stability in human plasma up to 5 hrs; assay type: ADME, cell-free
[9] = Stability in mouse microsomes; assay type: ADME, Microsome
[10] = system: MDA-MB-231; experiment: Antitumor activity against human MDA-MB-231 cells xenografted in nude mouse assessed as tumor growth inhibition at 10 mg/kg, ip daily for 10 days; assay type: functional, organism-based
Summary of the method: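 Orthotopic model: female nude mice, 6–8 weeks old. MDA-MB-231 cells (1.0 × 10^6 in PBS) were injected into the no. 3 mammary fat pad, and mice were randomized into 4 groups. Once tumors reached 80–100 mm3, mice received 10 or 15 mg/kg daily by intraperitoneal injection in DMSO vehicle. Tumor volume (0.5 × L × W2) and body weight were measured daily. Mean ± SEM.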

[11] = system: Plasma; experiment: Stability in rat plasma up to 5 hrs; assay type: ADME, cell-free
[12] = Stability in human microsomes; assay type: ADME, Microsome
[13] = Stability in rat microsomes; assay type: ADME, Microsome
[14] = Glutathione reactivity in pH 7.4 deuterated phosphate buffer assessed as GSH adduct formation at 10 mg up to 10 mins in presence of 1.5 to 2 equiv of GSH by HRMS analysis
[15] = Glutathione reactivity in pH 7.4 deuterated phosphate buffer assessed as reaction half life at 10 mg up to 24 hrs in presence of 1.5 to 2 equiv of GSH by 1H NMR analysis; assay type: physicochemical; conditions: pH 7.4, 24 h
[16] = Glutathione reactivity in pH 7.4 deuterated phosphate buffer assessed as GSH adduct formation at 10 mg after 5 hrs in presence of 1.5 to 2 equiv of GSH by HRMS analysis
[17] = Drug level in pH 7.4 deuterated phosphate buffer treated with (2R,3'S,3a'R,3a1'R,6a'R,7'S,11'S,11a'S)-1-Acryloyl-7',11'-dihydroxy-5',5',8',8'-tetramethyldecahydro-2'H-spiro[aziridine-2,15'-[6a,11a](epoxymethano)[3,3a1]ethanophenanthro[1,10-de][1,3]-dioxin]-14'-one at 10 mg after 1 hr in presence of 1.5 to 2 equiv of GSH by HRMS analysis
[18] = Potency index, ratio of oridonin IC50 to compound IC50 for human LX2 cells; assay type: functional
[19] = Antiproliferative activity against human LX2 cells by alamar blue assay; assay type: functional, cell-based; conditions: LX-2
[20] = Drug level in pH 7.4 deuterated phosphate buffer treated with oridonin at 10 mg up to 10 mins in presence of 1.5 to 2 equiv of GSH by HRMS analysis

With `C=C1C(=O)[C@]23[C@H](OC(=O)[C@H](C)N)[C@H]1CC[C@H]2[C@@]12CO[C@@]3(O)[C@@H](O)[C@@H]1C(C)(C)CC[C@@H]2O.O=C(O)C(F)(F)F` the Drug metabolism ([1]; in vitro, pH 7.4, 10 min) was “Metabolite_Detected”.
In the case of `C=CCNc1nc2c(s1)CC(C)(C)[C@H]1[C@H](O)[C@]3(O)OC[C@@]21[C@@H]1CC[C@@H]2[C@@H](O)[C@@]13C(=O)C21CN1` (some centres undefined), the Activity [2] is reported as “Active” and the Activity [3] is reported as “Active”.
With `CCC(=O)N1CC12C(=O)[C@@]13[C@@H]4OC(C)(C)O[C@@]15OC[C@@]1([C@H]([C@@H]5O)C(C)(C)CC[C@@H]1O)[C@@H]3CC[C@H]42` (some centres undefined) the Activity [2] was “inactive” and the Activity [3] was “inactive”.
With `C=CCNc1nc2c(s1)CC(C)(C)[C@H]1[C@H](O)[C@]3(O)OC[C@@]21[C@@H]1CC[C@@H]2[C@@H](O)[C@@]13C(=O)C21CN1C(=O)OCC1c2ccccc2-c2ccccc21` (some centres undefined) the Activity [2] was “Active” and the Activity [3] was “Active”.
In the case of `O=C(O)C1CN1` (centres undefined), the Drug metabolism [4] is reported as “Metabolite detected”.
With `CC1(C)O[C@@H]2[C@H]3CC[C@H]4[C@@]56CO[C@@](O1)([C@@H](O)[C@@H]5C(C)(C)CC[C@@H]6O)[C@@]24C(=O)C3(N)CSCC(NC(=O)CC[C@H](N)C(=O)O)C(=O)NCC(=O)O` (some centres undefined) the Drug metabolism [5] was “Metabolite detected”.
For `C=C1C(=O)[C@@]23[C@@H]4OC(C)(C)O[C@@]25OC[C@@]2([C@H]([C@@H]5O)C(C)(C)CC[C@@H]2O)[C@@H]3CC[C@@H]14`, the t1/2 ([1]; gsh, pH 7.4, 10 min) was < 1 min.
For `C=C1C(=O)[C@]23[C@H](O)[C@H]1CC[C@H]2[C@@]12CO[C@]3(O)[C@@H](O)[C@@H]1C(C)(C)CC[C@@H]2O` [ORIDONIN], the Stability [6] was “Stable”, the LD50 at 960 h [7] was 37.5 mg/kg and the half-life ([1]; deuterated phosphate buffer with glutathione (GSH), pH 7.4) was < 1 min. For the same compound, the Stability [8] was “Stable”, the Stability [9] was “Stable” and the IC50 ([2]; MCF7, 72 h) was 6.72 µM. The TGI [10] was “Active”, the Stability [11] was “Stable” and the Stability [12] was “Stable”. The IC50 ([3]; MDA-MB-231, 72 h) was 29.4 µM, the Stability [13] was “Stable” and the Drug metabolism [14] was “Metabolite detected”.
For `CC1(C)O[C@@H]2[C@H]3CC[C@H]4[C@@]56CO[C@@](O1)([C@@H](O)[C@@H]5C(C)(C)CC[C@@H]6O)[C@@]24C(=O)C31CN1` (some centres undefined), the Stability [6] was “Stable”, the Stability [8] was “Stable” and the t1/2 [15] was 4 to 6 h. The Stability [9] was “Stable”, the Stability [11] was “Stable” and the Drug metabolism [16] was “Metabolite detected”. The Stability [12] was “Stable” and the Stability [13] was “Stable”.
In the case of `CC1(C)O[C@@H]2[C@H]3CC[C@H]4[C@@]56CO[C@@](O1)([C@@H](O)[C@@H]5C(C)(C)CC[C@@H]6O)[C@@]24C(=O)C31CN1C(=O)CCSC[C@H](NC(=O)CC[C@H](N)C(=O)O)C(=O)NCC(=O)O` (some centres undefined), the Drug metabolism [17] is reported as “Metabolite detected”.
For `C=C1C(=O)[C@]23[C@H](O)[C@H]1CC[C@H]2[C@]12C=CCC(C)(C)[C@H]1[C@H](O)[C@]3(O)OC2`, the “Ratio IC50” value [18] was 10 and the IC50 [19] was 0.49 µM.
In the case of `CC1(C)CC[C@H](O)[C@]23CO[C@@](O)([C@@H](O)[C@H]12)[C@]12C(=O)C(CSCC(NC(=O)CC[C@H](N)C(=O)O)C(=O)NCC(=O)O)[C@H](CC[C@@H]31)[C@H]2O` (some centres undefined), the Drug metabolism [20] is reported as “Metabolite detected”.
